Bioassay records deposited in PubChem BioAssay by Sanford-Burnham Center for Chemical Genomics.
An excerpt weighted towards active compounds, which were near 1.8% of everything screened.
FLuc inhib CS – counter-screen for luciferase assay inhibitors: firefly luciferase inhibition; AID 1006; 200,000 tested, 1.5% active; inhibition, % at 10 µM; ATPLite firefly luciferase biochemical luminescence, 10 min; P08659;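 active means inhibition above about 50% when tested at 10 µM, limit read from the data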
Target sequence (P08659 whole entry, looked up): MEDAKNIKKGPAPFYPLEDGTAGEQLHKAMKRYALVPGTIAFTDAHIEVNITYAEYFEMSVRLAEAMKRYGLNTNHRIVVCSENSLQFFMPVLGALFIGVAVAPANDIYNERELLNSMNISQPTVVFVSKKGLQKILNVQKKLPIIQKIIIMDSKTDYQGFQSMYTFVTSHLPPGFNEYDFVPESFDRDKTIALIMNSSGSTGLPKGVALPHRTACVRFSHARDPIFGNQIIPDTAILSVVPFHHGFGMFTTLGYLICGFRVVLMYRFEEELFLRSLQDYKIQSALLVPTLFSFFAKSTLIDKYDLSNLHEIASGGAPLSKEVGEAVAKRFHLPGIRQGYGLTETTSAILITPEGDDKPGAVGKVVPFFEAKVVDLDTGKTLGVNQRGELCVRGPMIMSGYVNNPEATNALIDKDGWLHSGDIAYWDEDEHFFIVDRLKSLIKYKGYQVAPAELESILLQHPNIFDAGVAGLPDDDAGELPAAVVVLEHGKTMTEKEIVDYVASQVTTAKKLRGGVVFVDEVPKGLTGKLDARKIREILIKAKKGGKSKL
beta cell repl – induces beta-cell replication in MIN6 cells; MIN6 cells proliferation, ATPlite luminescence, 48 h; cells starved in 0.2% serum; 100% = growth in 10% serum; proliferation, % at 10 µM; 330,000 tested, 0.29% active; AID 2380;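 active means compounds whose signal lies at least 3.5 SD above the mean of all wells on their plate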;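 further: 0% = DMSO-treated cells in low-serum medium and 100% = 10% serum control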
PPC-1+TRAIL kill – PPC-1 cancer cell killing with TRAIL present; PPC-1 cells + TRAIL, ATPLite viability luminescence; 220,000 tested, 0.41% active; cell killing (% activity), % at 4 µM or 5 µM;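 active means cell killing above 50% in the first pass at 4 µM, then a duplicate retest at 5 µM averaging 50% or more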;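 further: plate controls were cells with TRAIL plus DMSO for no effect and medium-only wells lacking cells for full effect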
FLuc act counter – affects firefly luciferase, flagging false hits in luciferase stimulation screens. ATPlite luciferase biochemical, luminescence, 10 min; 0 = ATP-free wells, 1 = DMSO control. P08659. 200,000 tested, under 10 active. activation factor at 10 µM;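 active means luciferase activation factor, scaled between plate controls, of at least 2 with compound at 10 µM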
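Material: Luciferase/luciferin reagent mix | Doses: Test compounds dosed from 2 mM stocks in 100% DMSO | Timing: 10 min incubation after luciferase reagent addition, room temperature | Measured by: Luminescence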
hiPSC survival – increases survival of single human iPS cells; survival enhancement, % at 20 µM; hiPSC single-cell survival, ATPlite luminescence; 100% = ROCK inhibitor wells, 0% = DMSO; 360,000 tested, 0.044% active; in the data active means survival enhancement above about 18%;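 further: cells exposed to compounds for 16 hours before the ATP read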
TRAIL sens C8 – caspase-8 TRAIL sensitization; NB7+C8 cells + TRAIL, ATPlite viability luminescence; AID 624354; inhibition (viability loss, TRAIL sensitization), % at 10 µM; 360,000 tested, 1% active;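 active means compounds causing at least 50% loss of cell viability in the single-dose screen, relative to plate controls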
* marks the source's active call; other numbers are inactive results; nt = not tested or not shown.

SMILES | FLuc inhib CS | beta cell repl | PPC-1+TRAIL kill | FLuc act counter | hiPSC survival | TRAIL sens C8
Cc1cccc(C)c1NS(=O)(=O)c1ccc(OCCNS(C)(=O)=O)cc1 | 81* | -3 | 8 | 0.2 | 2 | 1
Cc1cc(C)n(-c2ccc(C(=O)Nc3ccc(C)c(S(=O)(=O)N4CCOCC4)c3)cc2)n1 | nt | 1 | 22 | nt | 0 | 53*
COc1ccccc1N=C1NC(=O)/C(=C/c2ccc(N(C)C)cc2)S1 | nt | -4 | nt | nt | -1 | 49*
N/C(=N\OC(=O)c1cc(Cl)ccc1Cl)c1cccnc1 | 16 | 0 | 2 | 0.8 | 2 | 6
Cc1cc(C)cc(C(=O)NC(CC(N)=O)c2ccc(NC3CCCC3)c([N+](=O)[O-])c2)c1 (centres undefined) | nt | -1 | nt | nt | 0 | -1
Cc1ccccc1-n1nnnc1Sc1nnnn1-c1ccccc1 | -6 | -6 | 9 | 1.1 | -6 | 55*
CCNC(=O)C1(C)CCCN(Cc2ccccc2-c2ccccc2)C1 (centres undefined) | nt | nt | nt | nt | -3 | -9
COC(=O)C(C)N1C(=O)S/C(=C/c2cc(C)n(-c3ccccn3)c2C)C1=O (centres undefined) | 58* | -5 | 22 | 0.4 | -3 | 58*
C[n+]1ccccc1/C=C1\Sc2ccccc2N1CCO | nt | -5 | nt | nt | 0 | -1
Cc1cc(NC2CCCC2)n2ncc(-c3ccccc3)c2n1 | nt | -6 | nt | nt | 0 | 59*
CSc1nc(N)n2nc(-c3ccc(Cl)cc3)cc2n1 | nt | -3 | 19 | nt | -1 | 45*
O=C(O)CC1NC(=S)N(Cc2ccccc2)C1=O (centres undefined) | nt | nt | nt | nt | -2 | -8
O=[N+]([O-])c1cc(/C=N/Nc2nc3ccccc3[nH]2)c(O)cc1O | 20 | nt | 53* | 0.8 | nt | nt
CCOc1ccc(OCc2cccc(C(=O)N/N=C/c3cccnc3)c2)cc1 | 47 | 0 | 41 | 0.5 | -3 | 45
CC(C)(C)c1cc(/C=N/O)cc(C(C)(C)C)c1O | -5 | 0.0* | 27 | 1 | 0 | 1
COc1cccc2c1C(=O)c1c(O)c3c(c(O)c1C2=O)C[C@@](O)(C(=O)CO)C[C@@H]3O[C@H]1C[C@H](N)[C@H](O)[C@H](C)O1 | 13 | -8 | 54* | 0.9 | -4 | 62*
CN(C)c1ccc(C=Nc2ccccc2C(N)=O)cc1 | 89* | -5 | 80* | 0.1 | -3 | 85*
CCc1nnc(NC(=O)c2cccc(OC)c2)s1 | 46 | -1 | 9 | 0.5 | 0 | 9
COc1ccc(C2/C(=C(/O)c3ccc4c(c3)CC(C)O4)C(=O)C(=O)N2CCCN2CCOCC2)cc1 (centres undefined) | nt | 0 | nt | nt | 0 | -23
O=C(COC(=O)Cn1cnc2ccccc21)Nc1cccc([N+](=O)[O-])c1 | -5 | -3 | -6 | 1 | -1 | -1
Cc1ccc(Nc2nnc(SCC(=O)N(C)C3CCS(=O)(=O)C3)s2)cc1 (centres undefined) | 76* | -3 | 47 | 0.2 | 0 | 41
O=c1[nH]c(N/N=C\c2ccc3c(c2)OCO3)nc2ccccc12 | 76* | -4 | 44 | 0.2 | -4 | 52*
CCN(CC(=O)Nc1c(F)cccc1F)C(=O)Cc1c[nH]c2ccccc12 | nt | -4 | nt | nt | 0 | -13
CCN(CC(=O)Nc1ccc(NC(C)=O)cc1)C(=O)/C=C/c1ccc([N+](=O)[O-])cc1 | nt | -2 | nt | nt | 0 | 7
FC(F)(F)c1cc(Cl)c2nc(-c3ccccc3)cn2c1 | 41 | -3 | 8 | 0.6 | -3 | 51*
SMILES | FLuc inhib CS | beta cell repl | PPC-1+TRAIL kill | FLuc act counter | hiPSC survival | TRAIL sens C8
COC(=O)C1=C(O)/C(=C\c2cc(C)n(-c3ccccc3F)c2C)N=C1C | 64* | 0 | nt | 0.4 | -1 | -4
C=CCN=C1NN=C(c2ccc3c(c2)OCCO3)CS1 | 94* | -5 | 31 | 0.1 | -4 | 35
CCCSc1nnc2n(Cc3ccccc3)c(=O)c3c4c(sc3n12)CCC4 | -7 | nt | 8 | 1.1 | nt | nt
CN1CCN(c2ccccc2NC(=O)c2ccc([N+](=O)[O-])o2)CC1 | nt | -7 | nt | nt | 0 | 60*
CC(=O)Nc1ccc(S(=O)(=O)N(C)CC(=O)OC(C)C(=O)NC2CCCCC2)cc1 (centres undefined) | nt | 3 | nt | nt | 0 | 5
CCOC(=O)c1c[nH]c2nc(C)ccc2c1=O | -4 | 1 | 0 | 1 | 0 | -3
O=C(/C=C/c1nc2ccccc2s1)N1CCCCCC1 | 62* | -2 | 7 | 0.4 | -3 | 25
